Source: ChEMBL document CHEMBL2434837, “Anticancer evaluation of some newly synthesized N-nicotinonitrile derivative” (Eur J Med Chem, 2013)
Values after ≈ are worked out from the molar mass of the structure shown. Active and inactive are the calls of the source. The rule behind the calls is not given here.

Experiments:
[1] = tested on: HepG2; assay: Inhibition of uPA protein expression in human HepG2 cells at 0.1 time compound IC50 after 48 hrs by ELISA; format: functional
Summary of the method: (§1)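 Cells exposed 48 h to compound. Culture medium collected and spun at 2000 xg for 10 min to remove debris. Sandwich ELISA for human uPA: sample 2 h, biotinylated anti-uPA 1 h at 25 °C, streptavidin-peroxidase 30 min, chromogen, then stop solution, absorbance read at 450 nm. uPA level expressed as percent change relative to DMSO-treated control cells.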

[2] = tested on: A549; assay: Inhibition of uPA protein expression in human A549 cells at 0.1 time compound IC50 after 48 hrs by ELISA; format: functional; summary of the method: as §1
[3] = tested on: HepG2; assay: Cytotoxicity against human HepG2 cells after 48 hrs by SRB assay; format: functional, cell-based
Summary of the method: (§2)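 Cells from ATCC, kept in DMEM with 10% heat-inactivated fetal calf serum, penicillin and streptomycin at 37 °C, 5% CO2. Seeded at 10^4 cells/well and left 24 h to attach. Compounds in DMSO (1 mg/ml stock) added at several concentrations, triplicate wells per dose, 48 h exposure. Then fixed, stained 30 min with 0.4% SRB in 1% acetic acid, and dye recovered in Tris-EDTA for absorbance. IC50 derived from surviving fraction versus concentration.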

[4] = tested on: MCF7; assay: Inhibition of uPA protein expression in human MCF7 cells at 0.1 time compound IC50 after 48 hrs by ELISA; format: functional; summary of the method: as §1
[5] = tested on: MCF7; assay: Cytotoxicity against human MCF7 cells after 48 hrs by SRB assay; format: functional, cell-based; summary of the method: as §2
[6] = tested on: A549; assay: Cytotoxicity against human A549 cells after 48 hrs by SRB assay; format: functional, cell-based; summary of the method: as §2
[7] = Homo sapiens, HepG2, 48 h, read-out: IC50
[8] = Homo sapiens, MCF7, 48 h, read-out: IC50

SMILES	inhibition [1]	inhibition [2]	IC50 ([3]; hepg2)	inhibition [4]	IC50 ([5]; mcf7)	IC50 ([6]; a549)	inhibition (INH) [1] [%]	IC50 [3, 7] [mg/L]	inhibition (INH) [4] [%]	IC50 [5, 8] [mg/L]	inhibition (INH) [2] [%]	IC50 ([6]; Homo sapiens, A549, 48 h, read-out: IC50) [mg/L]
N#CCn1c(-c2ccc(Cl)cc2)cc(-c2ccc(Cl)cc2)c(C#N)c1=O	inactive	inactive	Not Active	inactive	Not Active	Not Active	–	–	–	–	–	–
N#Cc1c(-c2ccc(Cl)cc2)cc(-c2ccc(Cl)cc2)n(CC2CO2)c1=O (stereo not drawn)	–	inactive	–	–	–	Not Active	63	6.2 (≈ 15.6 µM)	77	5 (≈ 12.6 µM)	–	–
COc1cccc2c1C(=O)c1c(O)c3c(c(O)c1C2=O)C[C@@](O)(C(=O)CO)C[C@@H]3O[C@H]1C[C@H](N)[C@H](O)[C@H](C)O1 [DOXORUBICIN]	–	–	–	–	–	–	88	3.9 (≈ 7.18 µM)	91	–	82	4.11 (≈ 7.56 µM)
N#Cc1c(-c2ccc(Cl)cc2)cc(-c2ccc(Cl)cc2)n([C@@H]2O[C@H](CO)[C@@H](O)[C@H](O)[C@H]2O)c1=O	–	inactive	–	–	–	Not Active	6	16.1 (≈ 32 µM)	9	14.2 (≈ 28.2 µM)	–	–
N#Cc1c(-c2ccc(Cl)cc2)cc(-c2ccc(Cl)cc2)n([C@@H]2O[C@H](CO)[C@@H](O)[C@H]2O)c1=O	–	inactive	–	–	–	Not Active	56	6.9 (≈ 14.6 µM)	60	5.7 (≈ 12 µM)	–	–
C#CCn1c(-c2ccc(Cl)cc2)cc(-c2ccc(Cl)cc2)c(C#N)c1=O	–	inactive	–	–	–	Not Active	5	18.3 (≈ 48.3 µM)	7	16.7 (≈ 44 µM)	–	–
N#Cc1c(-c2ccc(Cl)cc2)cc(-c2ccc(Cl)cc2)n(C(=O)c2ccccc2)c1=O	–	inactive	–	–	–	Not Active	87	3.75 (≈ 8.42 µM)	90	2.6 (≈ 5.84 µM)	–	–
N#Cc1c(-c2ccc(Cl)cc2)cc(-c2ccc(Cl)cc2)n(Cc2ccccc2)c1=O	–	inactive	–	–	–	Not Active	83	4.2 (≈ 9.74 µM)	86	3.65 (≈ 8.46 µM)	–	–
CC(=O)OC[C@H]1O[C@@H](n2c(-c3ccc(Cl)cc3)cc(-c3ccc(Cl)cc3)c(C#N)c2=O)[C@H](OC(C)=O)[C@@H](OC(C)=O)[C@@H]1OC(C)=O	–	inactive	–	–	–	Not Active	48	7.25 (≈ 10.8 µM)	54	6.3 (≈ 9.38 µM)	–	–
CCn1c(-c2ccc(Cl)cc2)cc(-c2ccc(Cl)cc2)c(C#N)c1=O	–	inactive	–	–	–	Not Active	2	22.3 (≈ 60.4 µM)	3	19.7 (≈ 53.4 µM)	–	–
C=CCn1c(-c2ccc(Cl)cc2)cc(-c2ccc(Cl)cc2)c(C#N)c1=O	–	inactive	–	–	–	Not Active	5	20 (≈ 52.5 µM)	3	19 (≈ 49.8 µM)	–	–
N#Cc1c(-c2ccc(Cl)cc2)cc(-c2ccc(Cl)cc2)[nH]c1=O	inactive	inactive	Not Active	inactive	Not Active	Not Active	–	–	–	–	–	–
N#Cc1c(-c2ccc(Cl)cc2)cc(-c2ccc(Cl)cc2)n([C@@H]2O[C@H](COC(=O)c3ccccc3)[C@@H](OC(=O)c3ccccc3)[C@H]2OC(=O)c2ccccc2)c1=O	–	inactive	–	–	–	Not Active	60	8 (≈ 10.2 µM)	66	5.9 (≈ 7.51 µM)	–	–
N#Cc1c(-c2ccc(Cl)cc2)cc(-c2ccc(Cl)cc2)n(CC(O)CCl)c1=O (stereo not drawn)	–	inactive	–	–	–	Not Active	67	4.8 (≈ 11.1 µM)	82	4.6 (≈ 10.6 µM)	–	–
